Reference: ChEMBL document CHEMBL4270612, “Discovery of dual GyrB/ParE inhibitors active against Gram-negative bacteria” (Eur J Med Chem, 2018)
≈ marks a conversion by molar mass, not a printed value.

Key:
Acinetobacter baumannii [1] = assay: Antibacterial activity against Acinetobacter baumannii ARC3515 after 24 hrs by broth microdilution method; type: functional; details: ARC3515, 24 h
Outline: (§1)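 Broth microdilution per CLSI. Bacterial suspension adjusted to 1×10^6 CFU/mL in cation-adjusted Mueller–Hinton broth and mixed 1:1 with 2-fold serial compound dilutions. Final DMSO 2.5% v/v. Plates incubated at 35 °C with shaking at 140 rpm for 24 h.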

Pseudomonas aeruginosa [2] = assay: Antibacterial activity against Pseudomonas aeruginosa ARC3504 after 24 hrs by broth microdilution method; type: functional; details: ARC3504, 24 h; outline: as §1
Acinetobacter baumannii [3] = assay: Antibacterial activity against Acinetobacter baumannii ARC3492 after 24 hrs by broth microdilution method; type: functional; details: ARC3492, 24 h
Outline: (§2)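 Broth microdilution per CLSI. Bacterial suspension adjusted to 1×10^6 CFU/mL in cation-adjusted Mueller–Hinton broth and mixed 1:1 with 2-fold serial compound dilutions. Plates incubated at 35 °C with shaking at 140 rpm for 24 h.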

Staphylococcus aureus [4] = assay: Antibacterial activity against methicillin-resistant Staphylococcus aureus FQ-R after 24 hrs by broth microdilution method; type: functional
Outline: (§3)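 Broth microdilution per CLSI. Bacterial suspensions adjusted to 1×10^6 CFU/mL in cation-adjusted Mueller–Hinton broth, mixed 1:1 with 2-fold serial compound dilutions (final DMSO 2.5% v/v). Incubation 35 °C, 140 rpm, 24 h.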

Acinetobacter baumannii [5] = assay: Antibacterial activity against Acinetobacter baumannii ARC3657 after 24 hrs by broth microdilution method; type: functional; details: ARC3657, 24 h; outline: as §1
Pseudomonas aeruginosa [6] = assay: Antibacterial activity against Pseudomonas aeruginosa ARC3756 after 24 hrs by broth microdilution method; type: functional; details: ARC3756, 24 h; outline: as §2
Escherichia coli = assay: Antibacterial activity against tolC deficient Escherichia coli after 24 hrs by broth microdilution method; type: functional
Outline: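 Broth microdilution per CLSI guidelines. Inoculum adjusted to 1×10^6 CFU/mL in cation-adjusted Mueller–Hinton broth, added 1:1 to 2-fold serial compound dilutions; final DMSO 2.5% v/v. Plates incubated 35 °C, 140 rpm, 24 h.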

Streptococcus pyogenes = assay: Antibacterial activity against Streptococcus pyogenes ARC838 after 24 hrs by broth microdilution method; type: functional; details: ARC838, 24 h; outline: as §2
Staphylococcus aureus [7] = assay: Antibacterial activity against methicillin-resistant Staphylococcus aureus USA100 after 24 hrs by broth microdilution method; type: functional; details: USA100, 24 h; outline: as §3
Acinetobacter baumannii [8] = assay: Antibacterial activity against Acinetobacter baumannii ARC2781 after 24 hrs by broth microdilution method; type: functional; details: ARC2781, 24 h; outline: as §2
Staphylococcus aureus [9] = assay: Antibacterial activity against Staphylococcus aureus ATCC 29213 after 24 hrs in presence of 2% human albumin by broth microdilution method; type: functional; details: ATCC 29213, 24 h
Haemophilus influenzae = assay: Antibacterial activity against Haemophilus influenzae ATCC 49247 after 24 hrs by broth microdilution method; type: functional; details: ATCC 49247, 24 h; outline: as §1
Acinetobacter baumannii [10] = assay: Antibacterial activity against Acinetobacter baumannii ARC3486 after 24 hrs by broth microdilution method; type: functional; details: ARC3486, 24 h; outline: as §1
Pseudomonas aeruginosa [11] = assay: Antibacterial activity against Pseudomonas aeruginosa ARC003 after 24 hrs by broth microdilution method; type: functional; details: ARC003, 24 h; outline: as §1
Candida albicans = assay: Antifungal activity against Candida albicans ATCC 90028 after 24 hrs by broth microdilution method; type: functional; details: ATCC 90028, 24 h
Acinetobacter baumannii [12] = assay: Antibacterial activity against Acinetobacter baumannii ARC2779 after 24 hrs by broth microdilution method; type: functional; details: ARC2779, 24 h; outline: as §1
Klebsiella pneumoniae = assay: Antibacterial activity against Klebsiella pneumoniae ARC1865 after 24 hrs by broth microdilution method; type: functional; details: ARC1865, 24 h; outline: as §1
Pseudomonas aeruginosa [13] = assay: Antibacterial activity against Pseudomonas aeruginosa ARC3505 after 24 hrs by broth microdilution method; type: functional; details: ARC3505, 24 h; outline: as §1
Pseudomonas aeruginosa [14] = assay: Antibacterial activity against Pseudomonas aeruginosa ARC3611 after 24 hrs by broth microdilution method; type: functional; details: ARC3611, 24 h; outline: as §1
Enterobacter cloacae = assay: Antibacterial activity against Enterobacter cloacae ARC3528 after 24 hrs by broth microdilution method; type: functional; details: ARC3528, 24 h; outline: as §1
Pseudomonas aeruginosa [15] = assay: Antibacterial activity against Pseudomonas aeruginosa ARC4063 after 24 hrs by broth microdilution method; type: functional; details: ARC4063, 24 h; outline: as §2
Pseudomonas aeruginosa [16] = assay: Antibacterial activity against Pseudomonas aeruginosa ARC3502 after 24 hrs by broth microdilution method; type: functional; details: ARC3502, 24 h; outline: as §2
Acinetobacter baumannii [17] = assay: (§4) Antibacterial activity against Acinetobacter baumannii ARC3495 after 24 hrs by broth microdilution method; type: functional; details: ARC3495, 24 h; outline: as §1
Acinetobacter baumannii [18] = assay: Antibacterial activity against Acinetobacter baumannii ARC3659 after 24 hrs by broth microdilution method; type: functional; details: ARC3659, 24 h; outline: as §1
[19] = Protein binding in human plasma; type: ADME, cell-free; details: read-out: PPB (converted)
Acinetobacter baumannii [20] = assay: Antibacterial activity against Acinetobacter baumannii ARC3882 after 24 hrs by broth microdilution method; type: functional; details: ARC3882, 24 h; outline: as §1
[21] = Growth inhibition of human A549 cells; type: cell-based
Acinetobacter baumannii [22] = assay: Antibacterial activity against Acinetobacter baumannii ARC3484 after 24 hrs by broth microdilution method; type: functional; details: ARC3484, 24 h; outline: as §2
[23] = Thermodynamic solubility of the compound at pH 7.4; type: physicochemical; details: buffer, BLD = below limit of detection
Acinetobacter baumannii [24] = assay: as §4; type: functional; details: ARC3495, 24 h; outline: as §1; remark: listed apart in the source
Acinetobacter baumannii [25] = assay: Antibacterial activity against Acinetobacter baumannii ARC2674 after 24 hrs by broth microdilution method; type: functional; details: ARC2674, 24 h; outline: as §1
Pseudomonas aeruginosa [26] = assay: Antibacterial activity against Pseudomonas aeruginosa ARC3514 after 24 hrs by broth microdilution method; type: functional; details: ARC3514, 24 h; outline: as §2
Acinetobacter baumannii [27] = assay: Antibacterial activity against Acinetobacter baumannii ARC3513 after 24 hrs by broth microdilution method; type: functional; details: ARC3513, 24 h; outline: as §1
Pseudomonas aeruginosa [28] = assay: Antibacterial activity against Pseudomonas aeruginosa ARC3925 after 24 hrs by broth microdilution method; type: functional; details: ARC3925, 24 h; outline: as §2
Acinetobacter baumannii [29] = assay: Antibacterial activity against Acinetobacter baumannii ARC2782 after 24 hrs by broth microdilution method; type: functional; details: ARC2782, 24 h; outline: as §1
Acinetobacter baumannii [30] = assay: Antibacterial activity against Acinetobacter baumannii ARC3489 after 24 hrs by broth microdilution method; type: functional; details: ARC3489, 24 h; outline: as §1
Pseudomonas aeruginosa [31] = assay: Antibacterial activity against Pseudomonas aeruginosa ARC3511 after 24 hrs by broth microdilution method; type: functional; details: ARC3511, 24 h; outline: as §2
Pseudomonas aeruginosa [32] = assay: Antibacterial activity against Pseudomonas aeruginosa ARC3729 after 24 hrs by broth microdilution method; type: functional; details: ARC3729, 24 h; outline: as §1
Pseudomonas aeruginosa [33] = assay: Antibacterial activity against Pseudomonas aeruginosa PAO1 after 24 hrs by broth microdilution method; type: functional; details: PAO1, 24 h; outline: as §1
Pseudomonas aeruginosa [34] = assay: Antibacterial activity against Pseudomonas aeruginosa ARC3506 after 24 hrs by broth microdilution method; type: functional; details: ARC3506, 24 h; outline: as §1
Pseudomonas aeruginosa [35] = assay: Antibacterial activity against Pseudomonas aeruginosa harboring MexABCDXY deletion mutant after 24 hrs by broth microdilution method; type: functional; outline: as §3
[36] = target: DNA topoisomerase 4 subunit B (Escherichia coli K-12, UniProt P20083); assay: Inhibition of Escherichia coli ParE
Pseudomonas aeruginosa [37] = assay: Antibacterial activity against Pseudomonas aeruginosa ARC3606 after 24 hrs by broth microdilution method; type: functional; details: ARC3606, 24 h; outline: as §1
Pseudomonas aeruginosa [38] = assay: Antibacterial activity against Pseudomonas aeruginosa ARC3916 after 24 hrs by broth microdilution method; type: functional; details: ARC3916, 24 h; outline: as §1

Chain of DNA topoisomerase 4 subunit B (P20083 whole entry): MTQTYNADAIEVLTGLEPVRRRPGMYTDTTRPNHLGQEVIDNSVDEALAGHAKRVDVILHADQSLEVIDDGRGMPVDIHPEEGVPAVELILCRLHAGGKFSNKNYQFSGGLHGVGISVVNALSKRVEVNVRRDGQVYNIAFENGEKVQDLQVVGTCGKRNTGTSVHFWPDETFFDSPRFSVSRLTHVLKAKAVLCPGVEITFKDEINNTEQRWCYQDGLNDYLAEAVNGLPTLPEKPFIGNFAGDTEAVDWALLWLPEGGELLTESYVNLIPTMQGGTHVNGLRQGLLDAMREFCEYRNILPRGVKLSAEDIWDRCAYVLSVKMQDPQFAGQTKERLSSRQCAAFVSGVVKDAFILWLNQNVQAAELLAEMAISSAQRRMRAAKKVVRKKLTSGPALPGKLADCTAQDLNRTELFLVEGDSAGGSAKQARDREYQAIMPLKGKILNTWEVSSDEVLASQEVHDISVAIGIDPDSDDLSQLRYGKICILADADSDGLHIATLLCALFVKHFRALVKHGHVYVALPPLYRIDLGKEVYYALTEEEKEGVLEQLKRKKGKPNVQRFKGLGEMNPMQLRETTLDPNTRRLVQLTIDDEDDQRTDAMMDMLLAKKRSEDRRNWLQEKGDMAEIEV

CCNC(=O)Nc1cc(-c2nc(C(F)(F)F)cs2)c(-c2cc3ncccc3nc2N2C3CCC2CN(C)C3)cn1
MIC (Acinetobacter baumannii [1]): 4 mg/L (≈ 7.03 µM) | MIC (Pseudomonas aeruginosa [2]): 32 mg/L (≈ 56.3 µM) | MIC (Acinetobacter baumannii [3]): 2 mg/L (≈ 3.52 µM) | MIC (Staphylococcus aureus [4]): < 0.06 mg/L | MIC (Acinetobacter baumannii [5]): 4 mg/L (≈ 7.03 µM) | MIC (Pseudomonas aeruginosa [6]): 16 mg/L (≈ 28.1 µM) | MIC (Escherichia coli): 0.14 mg/L (≈ 0.246 µM) | MIC (Streptococcus pyogenes): < 0.06 mg/L | MIC (Staphylococcus aureus [7]): < 0.06 mg/L | MIC (Acinetobacter baumannii [8]): 0.5 mg/L (≈ 0.879 µM) | MIC (Staphylococcus aureus [9]): < 0.06 mg/L | MIC (Haemophilus influenzae): 0.25 mg/L (≈ 0.44 µM) | MIC (Acinetobacter baumannii [10]): 2 mg/L (≈ 3.52 µM) | MIC (Pseudomonas aeruginosa [11]): 4 mg/L (≈ 7.03 µM) | MIC (Candida albicans): > 64 mg/L | MIC (Acinetobacter baumannii [12]): 2 mg/L (≈ 3.52 µM) | MIC (Klebsiella pneumoniae): 64 mg/L (≈ 113 µM) | MIC (Pseudomonas aeruginosa [13]): 32 mg/L (≈ 56.3 µM) | MIC (Pseudomonas aeruginosa [14]): 8 mg/L (≈ 14.1 µM) | MIC (Enterobacter cloacae): > 64 mg/L | MIC (Pseudomonas aeruginosa [15]): 16 mg/L (≈ 28.1 µM) | MIC (Pseudomonas aeruginosa [16]): 16 mg/L (≈ 28.1 µM) | MIC (Acinetobacter baumannii [17]): 2 mg/L (≈ 3.52 µM) | MIC (Acinetobacter baumannii [18]): 2 mg/L (≈ 3.52 µM) | fraction unbound [19]: 0.03 | MIC (Acinetobacter baumannii [20]): 2 mg/L (≈ 3.52 µM) | GI50 [21]: > 25 µM | MIC (Acinetobacter baumannii [22]): 4 mg/L (≈ 7.03 µM) | Therm_solubility [23]: Bld | MIC (Acinetobacter baumannii [24]): 2 mg/L (≈ 3.52 µM) | MIC (Acinetobacter baumannii [25]): 4 mg/L (≈ 7.03 µM) | MIC (Pseudomonas aeruginosa [26]): 8 mg/L (≈ 14.1 µM) | MIC (Acinetobacter baumannii [27]): 8 mg/L (≈ 14.1 µM) | MIC (Pseudomonas aeruginosa [28]): 16 mg/L (≈ 28.1 µM) | MIC (Acinetobacter baumannii [29]): 2 mg/L (≈ 3.52 µM) | MIC (Acinetobacter baumannii [30]): 2 mg/L (≈ 3.52 µM) | MIC (Pseudomonas aeruginosa [31]): 8 mg/L (≈ 14.1 µM) | MIC (Pseudomonas aeruginosa [32]): 8 mg/L (≈ 14.1 µM) | MIC (Pseudomonas aeruginosa [33]): 9.09 mg/L (≈ 16 µM) | MIC (Pseudomonas aeruginosa [34]): 16 mg/L (≈ 28.1 µM) | MIC (Pseudomonas aeruginosa [35]): 0.56 mg/L (≈ 0.985 µM) | IC50 [36]: 0.014 µM | MIC (Pseudomonas aeruginosa [37]): 32 mg/L (≈ 56.3 µM) | MIC (Pseudomonas aeruginosa [38]): 16 mg/L (≈ 28.1 µM)
